According to ChEMBL document CHEMBL2146414, “Lignan derivatives from Krameria lappacea roots inhibit acute inflammation in vivo and pro-inflammatory mediators in vitro” (J Nat Prod, 2011):
pIC50: −log10 of the molar value. The source made the active and inactive calls. No cut-off for these calls is given here.

How the values were obtained:
Mus musculus [1] = experiment: Antiinflammatory activity in CD1 mouse ear dermatitis model assessed as inhibition of Croton oil-induced ear edema at 0.10 umol administered topically per cm'2 of ear measured after induction of dermatitis relative to untreated control; assay type: functional
Outline: (§1)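 Male CD-1 mice (28–32 g), anesthetized with ketamine 145 mg/kg i.p.; right ear (about 1 cm2) given 80 μg croton oil in 15 μL acetone, with test substance co-applied in acetone; left ear left untreated. Controls received irritant only. 6 mm punches taken from both ears; edema = weight difference treated minus untreated; % inhibition vs controls. ID50 by graphic interpolation of log dose–effect curves; ANOVA with Dunnett's test.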

Mus musculus [2] = experiment: Antiinflammatory activity in CD1 mouse ear dermatitis model assessed as inhibition of Croton oil-induced ear edema at 0.30 umol administered topically per cm'2 of ear measured after induction of dermatitis relative to untreated control; assay type: functional; outline: as §1
Mus musculus [3] = experiment: Antiinflammatory activity in CD1 mouse ear dermatitis model assessed as inhibition of Croton oil-induced ear edema at 1 umol administered topically per cm'2 of ear measured after induction of dermatitis relative to untreated control; assay type: functional; outline: as §1
Mus musculus [4] = experiment: Antiinflammatory activity in CD1 mouse ear dermatitis model assessed as inhibition of Croton oil-induced ear edema administered topically per cm'2 of ear measured after induction of dermatitis relative to untreated control; assay type: functional
Mus musculus [5] = experiment: Antiinflammatory effect in CD1 mouse ear dermatitis model assessed as reduction in vascular changes at 0.4 umol administered topically per cm'2 of ear measured after 6 hrs post dermatitis induction relative to control; assay type: functional, organism-based
Outline: (§2)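 Male CD-1 mice (28–32 g) anesthetized with ketamine 145 mg/kg ip; right ear (about 1 cm2) given 80 μg croton oil in 15 μL acetone with test substance co-applied in acetone; controls irritant only; left ear untreated. Ears fixed in 10% formalin, paraffin-embedded, 10 μm sections stained hematoxylin-eosin or Giemsa, examined by light microscopy at set times after induction.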

Mus musculus [6] = experiment: Antiinflammatory effect in CD1 mouse ear dermatitis model assessed as reduction in cellular changes at 0.4 umol administered topically per cm'2 of ear measured after 6 hrs post dermatitis induction relative to control; assay type: functional, organism-based; outline: as §2
Mus musculus [7] = experiment: Antiinflammatory effect in CD1 mouse ear dermatitis model assessed as preservance of mast cell degranulation at 0.4 umol administered topically per cm'2 of ear measured after 6 hrs post dermatitis induction relative to control; assay type: functional, organism-based; outline: as §2
Mus musculus [8] = experiment: Antiinflammatory effect in CD1 mouse ear dermatitis model assessed as reduction in mast cell degranulation at 0.4 umol administered topically per cm'2 of ear measured after 6 hrs post dermatitis induction relative to control; assay type: functional, organism-based; outline: as §2
Mus musculus [9] = experiment: Antiinflammatory effect in CD1 mouse ear dermatitis model assessed as reduction in leukocyte infiltration-based myeloperoxidase at 0.4 umol administered topically per cm'2 of ear measured after 6 hrs post dermatitis induction relative to control; assay type: functional, organism-based
Outline: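 CD-1 mice, croton oil 80 μg in acetone on right ear with topical test substance; ear punch (6 mm) homogenized in 0.1 M sodium acetate pH 4.2 with 0.1% HTAB, centrifuged 15000g 5 min; supernatant myeloperoxidase measured with TMB (2.83 mM) and 0.7 mM H2O2, 5 min at 25 °C, stopped with acetic acid, A620; duplicates; units = nM TMB oxidized/min.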

Mus musculus [10] = experiment: Antiinflammatory effect in CD1 mouse ear dermatitis model assessed as dermal swelling at 0.4 umol administered topically per cm'2 of ear after 9 hrs of post dermatitis induction relative to control; assay type: functional, organism-based; outline: as §2
Mus musculus [11] = experiment: Antiinflammatory activity in CD1 mouse ear dermatitis model assessed as inhibition of Croton oil-induced ear edema at 0.4 umol administered topically per cm'2 of ear measured 48 hrs after induction of dermatitis relative to untreated control
[12] = Inhibition of NFkappaB activity transfected in HEK293 cells pretreated for 1 hr before 6 hrs of LPS challenge by luciferase reporter gene assay; conditions: Homo sapiens
Mus musculus [13] = experiment: Antiinflammatory activity in CD1 mouse ear dermatitis model assessed as inhibition of Croton oil-induced ear edema at 0.04 umol administered topically per cm'2 of ear measured 6 hrs after induction of dermatitis relative to untreated control; assay type: functional; outline: as §1
Mus musculus [14] = experiment: Antiinflammatory activity in CD1 mouse ear dermatitis model assessed as inhibition of Croton oil-induced ear edema at 0.04 umol administered topically per cm'2 of ear measured 12 hrs after induction of dermatitis relative to untreated control; assay type: functional; outline: as §1
Mus musculus [15] = experiment: Antiinflammatory activity in CD1 mouse ear dermatitis model assessed as reduction in AUC of Croton oil-induced ear edema response at 0.04 umol administered topically per cm'2 of ear measured 48 hrs after induction of dermatitis relative to untreated control; assay type: functional
Outline: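 Croton oil dermatitis on the right ear of anesthetized male CD-1 mice, with compound co-applied topically in acetone. Ear punch weight difference (treated minus untreated ear) measured at several times up to 48 h.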

Mus musculus [16] = experiment: Antiinflammatory activity in CD1 mouse ear dermatitis model assessed as reduction in leukocyte infiltration-based myeloperoxidase activity at 0.04 umol administered topically per cm'2 of ear measured 3 to 48 hrs post dermatitis induction relative to untreated control; assay type: functional
Outline: (§3)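 Same croton oil ear model in CD-1 mice. The ear punch is homogenized in 0.1 M acetate pH 4.2 with 0.1% HTAB and centrifuged 15000g for 5 min. Supernatant myeloperoxidase is assayed with 2.83 mM TMB plus 0.7 mM H2O2 for 5 min at 25 °C, stopped with acetic acid, A620, duplicates.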

Mus musculus [17] = experiment: Antiinflammatory effect in CD1 mouse ear dermatitis model assessed as reduction in vascular changes at 0.04 umol administered topically per cm'2 of ear measured after 6 hrs post dermatitis induction relative to control; assay type: functional, organism-based; outline: as §2
Mus musculus [18] = experiment: Antiinflammatory effect in CD1 mouse ear dermatitis model assessed as reduction in cellular changes at 0.04 umol administered topically per cm'2 of ear measured after 6 hrs post dermatitis induction relative to control; assay type: functional, organism-based; outline: as §2
Mus musculus [19] = experiment: Antiinflammatory activity in CD1 mouse ear dermatitis model assessed as inhibition of Croton oil-induced ear edema at 0.01 umol administered topically per cm'2 of ear measured after induction of dermatitis relative to untreated control; assay type: functional; outline: as §1
Mus musculus [20] = experiment: Antiinflammatory activity in CD1 mouse ear dermatitis model assessed as inhibition of Croton oil-induced ear edema at 0.03 umol administered topically per cm'2 of ear measured after induction of dermatitis relative to untreated control; assay type: functional; outline: as §1
Mus musculus [21] = experiment: Antiinflammatory activity in CD1 mouse ear dermatitis model assessed as reduction in AUC of global leukocyte infiltration-based myeloperoxidase activity at 0.04 umol administered topically per cm'2 of ear measured 3 to 48 hrs post dermatitis induction relative to untreated control; assay type: functional; outline: as §3
[22] = test system: Radical scavenging activity; experiment: Antioxidant activity assessed as DPPH free radical scavenging activity after 30 mins by spectrophotometry; assay type: functional; conditions: read-out: IC50

SMILES: COc1ccc2c(c1)c(CC(=O)O)c(C)n2C(=O)c1ccc(Cl)cc1 [INDOMETHACIN]
- inhibition (INH) (Mus musculus [1]): 25%
- inhibition (INH) (Mus musculus [2]): 51%
- inhibition (INH) (Mus musculus [3]): 80%
- ID50 (Mus musculus [4]): 0.29 umol/cm2
- inhibition (Mus musculus [5]): Active
- inhibition (Mus musculus [6]): Active
- inhibition (Mus musculus [7]): Active
- inhibition (Mus musculus [8]): Active
- inhibition (Mus musculus [9]): Active
- inhibition (Mus musculus [10]): inactive
- inhibition (Mus musculus [11]): inactive

SMILES: C=C1C(=O)O[C@@H]2[C@H]3O[C@]3(C)CC/C=C(\C)CC[C@@H]12
- pIC50 [12]: 5.85

SMILES: C[C@]12CCC(=O)C=C1CC[C@@H]1[C@@H]2[C@@H](O)C[C@@]2(C)[C@H]1CC[C@]2(O)C(=O)CO [HYDROCORTISONE]
- inhibition (INH) (Mus musculus [1]): 77%
- ID50 (Mus musculus [4]): 0.03 umol/cm2
- inhibition (INH) (Mus musculus [13]): 79%
- inhibition (INH) (Mus musculus [14]): 60%
- inhibition (INH) (Mus musculus [15]): 69%
- inhibition (INH) (Mus musculus [16]): 35%
- inhibition (Mus musculus [17]): Active
- inhibition (Mus musculus [18]): Active
- inhibition (INH) (Mus musculus [19]): 29%
- inhibition (INH) (Mus musculus [20]): 55%
- inhibition (INH) (Mus musculus [21]): 51%

SMILES: O=C1O[C@H]([C@@H](O)CO)C(O)=C1O [ASCORBIC ACID]
- pIC50 [22]: 4.62
